“And” between values parts separate entries of the source, which are not always exact repeats. Identical values can stand only once.
System: U2OS
Test: Multiplex assay against U2OS
Assay type: toxicity, cell-based
Conditions: human
Outline: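 On a CQ1 microscope at 37°C and 5% CO2, live cells were imaged after compound addition. They had been stained at seeding with Hoechst33342, BioTracker Green Microtubule Cytoskeleton Dye, MitoTracker Red and Annexin V Alexa Fluor 680. CellPathfinder machine-learning gating assigned cells to Hoechst high-intensity objects or normal cells, normal cells to healthy, pyknosed or fragmented nuclei, and pyknosed cells to mitotic or apoptotic. Tubulin, mitochondrial-mass and membrane-permeability phenotypes are per cents of healthy-nucleus cells.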

[1] = 12 h, 1 µM, compound concentration 1 uM, replicate 1
[2] = 12 h, 1 µM, compound concentration 1 uM, replicate 2
[3] = 12 h, 10 µM, compound concentration 10 uM, replicate 1
[4] = 12 h, 10 µM, compound concentration 10 uM, replicate 2
[5] = 24 h, 1 µM, compound concentration 1 uM, replicate 1
[6] = 24 h, 1 µM, compound concentration 1 uM, replicate 2
[7] = 24 h, 10 µM, compound concentration 10 uM, replicate 1
[8] = 24 h, 10 µM, compound concentration 10 uM, replicate 2
[9] = 48 h, 1 µM, compound concentration 1 uM, replicate 1
[10] = 48 h, 1 µM, compound concentration 1 uM, replicate 2
[11] = 48 h, 10 µM, compound concentration 10 uM, replicate 1
[12] = 48 h, 10 µM, compound concentration 10 uM, replicate 2

## CN1CCN(c2nc3cc(C(F)(F)F)ccc3n3cccc23)CC1.O=C(O)/C=C\C(=O)O.O=C(O)/C=C\C(=O)O
[1]
  Population Apoptotic (%): 77%
  Population Fragmented Nuclei (%): 17%
  Population Healthy Nuclei (%): 75%
  Population Hoechst High Intensity Objects (%): 1%
  Population Membrane Permeable-Phenotype (%): 4%
  Population Mitochondria Different-Phenotype (%): 0%
  Population Mitotic Cells (%): 22%
  Population Normal (%): 98%
  Population Pyknosed Nuclei (%): 6%
  Population Tubulin-Different-Phenotype (%): 1%
  Total Cell Count: 266
[2]
  Population Apoptotic (%): 100%
  Population Fragmented Nuclei (%): 18%
  Population Healthy Nuclei (%): 73%
  Population Hoechst High Intensity Objects (%): 0%
  Population Membrane Permeable-Phenotype (%): 8%
  Population Mitochondria Different-Phenotype (%): 2%
  Population Mitotic Cells (%): 0%
  Population Normal (%): 99%
  Population Pyknosed Nuclei (%): 8%
  Population Tubulin-Different-Phenotype (%): 3%
  Total Cell Count: 111
[3]
  Population Apoptotic (%): 66%
  Population Fragmented Nuclei (%): 31%
  Population Healthy Nuclei (%): 53%
  Population Hoechst High Intensity Objects (%): 1%
  Population Membrane Permeable-Phenotype (%): 18%
  Population Mitochondria Different-Phenotype (%): 45%
  Population Mitotic Cells (%): 33%
  Population Normal (%): 98%
  Population Pyknosed Nuclei (%): 15%
  Population Tubulin-Different-Phenotype (%): 19%
  Total Cell Count: 218
[4]
  Population Apoptotic (%): 88%
  Population Fragmented Nuclei (%): 25%
  Population Healthy Nuclei (%): 68%
  Population Hoechst High Intensity Objects (%): 2%
  Population Membrane Permeable-Phenotype (%): 13%
  Population Mitochondria Different-Phenotype (%): 41%
  Population Mitotic Cells (%): 11%
  Population Normal (%): 97%
  Population Pyknosed Nuclei (%): 6%
  Population Tubulin-Different-Phenotype (%): 21%
  Total Cell Count: 135
[5]
  Population Apoptotic (%): 85%
  Population Fragmented Nuclei (%): 17%
  Population Healthy Nuclei (%): 73%
  Population Hoechst High Intensity Objects (%): 2%
  Population Membrane Permeable-Phenotype (%): 5%
  Population Mitochondria Different-Phenotype (%): 1%
  Population Mitotic Cells (%): 14%
  Population Normal (%): 97%
  Population Pyknosed Nuclei (%): 9%
  Population Tubulin-Different-Phenotype (%): 3%
  Total Cell Count: 300
[6]
  Population Apoptotic (%): 92%
  Population Fragmented Nuclei (%): 13%
  Population Healthy Nuclei (%): 77%
  Population Hoechst High Intensity Objects (%): 0%
  Population Membrane Permeable-Phenotype (%): 8%
  Population Mitochondria Different-Phenotype (%): 4%
  Population Mitotic Cells (%): 7%
  Population Normal (%): 99%
  Population Tubulin-Different-Phenotype (%): 4%
  Total Cell Count: 136
[7]
  Population Apoptotic (%): 76%
  Population Fragmented Nuclei (%): 31%
  Population Healthy Nuclei (%): 57%
  Population Hoechst High Intensity Objects (%): 3%
  Population Membrane Permeable-Phenotype (%): 16%
  Population Mitochondria Different-Phenotype (%): 41%
  Population Mitotic Cells (%): 24%
  Population Normal (%): 96%
  Population Pyknosed Nuclei (%): 10%
  Population Tubulin-Different-Phenotype (%): 14%
  Total Cell Count: 244
[8]
  Population Apoptotic (%): 78%
  Population Fragmented Nuclei (%): 19%
  Population Healthy Nuclei (%): 71%
  Population Membrane Permeable-Phenotype (%): 17%
  Population Mitochondria Different-Phenotype (%): 36%
  Population Mitotic Cells (%): 21%
  Population Pyknosed Nuclei (%): 9%
  Population Tubulin-Different-Phenotype (%): 16%
  Total Cell Count: 156
[9]
  Population Apoptotic (%): 87%
  Population Fragmented Nuclei (%): 14%
  Population Healthy Nuclei (%): 77%
  Population Hoechst High Intensity Objects (%): 2%
  Population Membrane Permeable-Phenotype (%): 4%
  Population Mitochondria Different-Phenotype (%): 0%
  Population Mitotic Cells (%): 12%
  Population Normal (%): 97%
  Population Pyknosed Nuclei (%): 7%
  Population Tubulin-Different-Phenotype (%): 2%
  Total Cell Count: 447
[10]
  Population Apoptotic (%): 85%
  Population Fragmented Nuclei (%): 17%
  Population Healthy Nuclei (%): 75%
  Population Hoechst High Intensity Objects (%): 1%
  Population Membrane Permeable-Phenotype (%): 6%
  Population Mitochondria Different-Phenotype (%): 5%
  Population Mitotic Cells (%): 14%
  Population Normal (%): 98%
  Population Tubulin-Different-Phenotype (%): 3%
  Total Cell Count: 187
[11]
  Population Apoptotic (%): 78%
  Population Fragmented Nuclei (%): 31%
  Population Healthy Nuclei (%): 52%
  Population Hoechst High Intensity Objects (%): 4%
  Population Membrane Permeable-Phenotype (%): 16%
  Population Mitochondria Different-Phenotype (%): 17%
  Population Mitotic Cells (%): 21%
  Population Normal (%): 95%
  Population Pyknosed Nuclei (%): 16%
  Population Tubulin-Different-Phenotype (%): 12%
  Total Cell Count: 299
[12]
  Population Apoptotic (%): 81%
  Population Fragmented Nuclei (%): 21%
  Population Healthy Nuclei (%): 67%
  Population Hoechst High Intensity Objects (%): 3%
  Population Membrane Permeable-Phenotype (%): 10%
  Population Mitochondria Different-Phenotype (%): 16%
  Population Mitotic Cells (%): 18%
  Population Normal (%): 96%
  Population Pyknosed Nuclei (%): 11%
  Population Tubulin-Different-Phenotype (%): 9%
  Total Cell Count: 202

## CC(=O)O[C@H]1C(=O)[C@@]2(C)[C@H]([C@H](OC(=O)c3ccccc3)[C@]3(O)C[C@H](OC(=O)[C@H](O)[C@@H](NC(=O)c4ccccc4)c4ccccc4)C(C)=C1C3(C)C)[C@]1(OC(C)=O)CO[C@@H]1C[C@@H]2O [PACLITAXEL]
[3]
  Population Apoptotic (%): 64% and 59%
  Population Fragmented Nuclei (%): 28% and 29%
  Population Healthy Nuclei (%): 46% and 43%
  Population Hoechst High Intensity Objects (%): 8% and 3%
  Population Membrane Permeable-Phenotype (%): 23% and 12%
  Population Mitochondria Different-Phenotype (%): 25% and 38%
  Population Mitotic Cells (%): 35% and 40%
  Population Normal (%): 91% and 96%
  Population Pyknosed Nuclei (%): 24% and 26%
  Population Tubulin-Different-Phenotype (%): 16% and 7%
  Total Cell Count: 200 and 236
[4]
  Population Apoptotic (%): 71% and 72%
  Population Fragmented Nuclei (%): 16% and 22%
  Population Healthy Nuclei (%): 60% and 63%
  Population Hoechst High Intensity Objects (%): 2%
  Population Membrane Permeable-Phenotype (%): 10% and 4%
  Population Mitochondria Different-Phenotype (%): 30% and 46%
  Population Mitotic Cells (%): 28% and 27%
  Population Normal (%): 97%
  Population Pyknosed Nuclei (%): 23% and 14%
  Population Tubulin-Different-Phenotype (%): 14% and 8%
  Total Cell Count: 94 and 79
[7]
  Population Apoptotic (%): 69% and 64%
  Population Fragmented Nuclei (%): 33% and 27%
  Population Healthy Nuclei (%): 36% and 49%
  Population Hoechst High Intensity Objects (%): 4% and 5%
  Population Membrane Permeable-Phenotype (%): 21% and 13%
  Population Mitochondria Different-Phenotype (%): 44% and 34%
  Population Mitotic Cells (%): 30% and 35%
  Population Normal (%): 95% and 94%
  Population Pyknosed Nuclei (%): 29% and 23%
  Population Tubulin-Different-Phenotype (%): 13% and 12%
  Total Cell Count: 198 and 233
[8]
  Population Apoptotic (%): 58% and 85%
  Population Fragmented Nuclei (%): 25%
  Population Healthy Nuclei (%): 48% and 50%
  Population Hoechst High Intensity Objects (%): 7%
  Population Membrane Permeable-Phenotype (%): 15% and 9%
  Population Mitochondria Different-Phenotype (%): 52%
  Population Mitotic Cells (%): 41% and 15%
  Population Normal (%): 92%
  Population Pyknosed Nuclei (%): 26% and 24%
  Population Tubulin-Different-Phenotype (%): 18% and 9%
  Total Cell Count: 95 and 90
[11]
  Population Apoptotic (%): 76% and 82%
  Population Fragmented Nuclei (%): 35% and 39%
  Population Healthy Nuclei (%): 30% and 25%
  Population Hoechst High Intensity Objects (%): 12% and 13%
  Population Membrane Permeable-Phenotype (%): 27% and 25%
  Population Mitochondria Different-Phenotype (%): 29% and 25%
  Population Mitotic Cells (%): 23% and 17%
  Population Normal (%): 87% and 86%
  Population Pyknosed Nuclei (%): 33% and 34%
  Population Tubulin-Different-Phenotype (%): 16% and 14%
  Total Cell Count: 203 and 246
[12]
  Population Apoptotic (%): 70% and 91%
  Population Fragmented Nuclei (%): 27% and 37%
  Population Healthy Nuclei (%): 31% and 34%
  Population Hoechst High Intensity Objects (%): 8% and 15%
  Population Membrane Permeable-Phenotype (%): 14% and 6%
  Population Mitochondria Different-Phenotype (%): 50% and 44%
  Population Normal (%): 91% and 84%
  Population Pyknosed Nuclei (%): 41% and 27%
  Population Tubulin-Different-Phenotype (%): 25% and 13%
  Total Cell Count: 98
